Assay results published in ChEMBL document CHEMBL4373647, “Design, synthesis, and antimicrobial evaluation of 1,4-dihydroindeno[1,2-c]pyrazole tethered carbohydrazide hybrids: exploring their in silico ADMET, ergosterol inhibition and ROS inducing potential” (Medchemcomm, 2019).
≈ marks a conversion by molar mass, not a printed value. Calls of active or inactive are those of the source. No cut-off for these calls is given here.

Experiments:
Bacillus subtilis [1] = test: Antibacterial activity against Bacillus subtilis MTCC 121 assessed as inhibition of bacterial growth incubated for 24 hrs by agar well diffusion method; assay type: functional; settings: MTCC 121, 24 h
Summary of the method: (§1)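 Strains from MTCC; inoculum at 0.5 McFarland spread on Mueller-Hinton agar; 6 mm wells loaded with compound over 125–0.97 µg/mL; ciprofloxacin positive control (same range), DMSO negative control. Plates held 24 h at 37 °C; MIC taken as lowest concentration giving a clear inhibition zone. Triplicate runs, mean MIC reported.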

Pseudomonas aeruginosa [2] = test: Bactericidal activity against Pseudomonas aeruginosa MTCC 2453 assessed as bacterial killing incubated for 24 hrs; assay type: functional; settings: MTCC 2453, 24 h
Summary of the method: (§2)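 Broth tube assay: compound at 0–125 µg/mL in Mueller Hinton broth, overnight culture added to 0.5 McFarland (1.5 × 10^8 cfu/mL), held 24 h at 37 °C. 10 µL from each tube plated on Mueller Hinton agar. MBC is the lowest concentration that kills the strain. Duplicates, means reported.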

Staphylococcus aureus [3] = test: Antibacterial activity against Staphylococcus aureus MTCC 96 assessed as inhibition of bacterial growth incubated for 24 hrs by agar well diffusion method; assay type: functional; settings: MTCC 96, 24 h; summary of the method: as §1
Candida albicans [4] = test: Ratio of MFC to MIC against Candida albicans MTCC 3018; assay type: functional
Summary of the method: (§3)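 MIC by agar well diffusion: Candida lawns on Mueller-Hinton agar, wells loaded with compound in 10% DMSO (125–0.97 µg/mL), 24 h at 37 °C, lowest concentration giving an inhibition zone. MFC: compound in Mueller-Hinton broth (125–0.97 µg/mL) with yeast, 24 h at 37 °C, 10 µL plated on agar, lowest killing concentration after 24 h. Ratio is MFC/MIC.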

Candida parapsilosis [5] = test: Ratio of MFC to MIC against Candida parapsilosis MTCC 1744; assay type: functional; summary of the method: as §3
Candida albicans [6] = test: Antifungal activity against Candida albicans MTCC 4748 assessed as inhibition of fungal growth incubated for 24 hrs by agar well diffusion method; assay type: functional; settings: MTCC 4748, 24 h
Summary of the method: (§4)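 Candida strains from MTCC, pre-cultured and spread on Mueller Hinton agar. Wells received compound dissolved in 10% DMSO, 125–0.97 µg/mL; miconazole standard over the same range, DMSO negative control. After 24 h at 37 °C, MIC was read as the lowest concentration giving an inhibition zone. Duplicate experiments, means given.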

Candida albicans [7] = test: Fungicidal activity against Candida albicans MTCC 4748 assessed as fungal killing incubated for 24 hrs; assay type: functional; settings: MTCC 4748, 24 h
Summary of the method: (§5)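 Compound at 125–0.97 µg/mL in Mueller Hinton broth in microcentrifuge tubes, each Candida strain added, held 24 h at 37 °C. 10 µL of the treated suspension plated on Mueller Hinton agar and incubated a further 24 h at 37 °C. MFC is the lowest concentration that kills the strain. Duplicates, means reported.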

MRC5 = test: Cytotoxicity against human MRC5 cells incubated for 48 hrs by MTT assay; assay type: cell-based; settings: MRC5, 48 h
Summary of the method: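 Normal human lung MRC5 cells grown 24 h in 96-well plates, then exposed to a range of compound concentrations for 48 h. MTT (250 µg/mL) added for 2 h, medium replaced by DMSO, absorbance read at 570 nm. Miconazole positive control, DMSO negative control. Triplicates, mean ± S.D.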

Staphylococcus aureus [8] = test: Antibacterial activity against Staphylococcus aureus MLS-16 MTCC 2940 assessed as inhibition of bacterial growth incubated for 24 hrs by agar well diffusion method; assay type: functional; settings: MLS-16 MTCC 2940, 24 h; summary of the method: as §1
Nakaseomyces glabratus [9] = test: Fungicidal activity against Candida glabrata MTCC 3019 assessed as fungal killing incubated for 24 hrs; assay type: functional; settings: MTCC 3019, 24 h; summary of the method: as §5
Pichia sporocuriosa [10] = test: Fungicidal activity against Issatchenkia hanoiensis MTCC 4755 assessed as fungal killing incubated for 24 hrs; assay type: functional; settings: MTCC 4755, 24 h; summary of the method: as §5
Candida albicans [11] = test: Ratio of MFC to MIC against Candida albicans MTCC 7315; assay type: functional; summary of the method: as §3
Raoultella planticola [12] = test: Antibacterial activity against Klebsiella planticola MTCC 530 assessed as inhibition of bacterial growth incubated for 24 hrs by agar well diffusion method; assay type: functional; settings: MTCC 530, 24 h; summary of the method: as §1
Candida parapsilosis [13] = test: Antifungal activity against Candida parapsilosis MTCC 1744 assessed as inhibition of fungal growth incubated for 24 hrs by agar well diffusion method; assay type: functional; settings: Lodderomyces parapsilosis, MTCC 1744, 24 h; summary of the method: as §4
Micrococcus luteus [14] = test: Antibacterial activity against Micrococcus luteus MTCC 2470 assessed as inhibition of bacterial growth incubated for 24 hrs by agar well diffusion method; assay type: functional; settings: MTCC 2470, 24 h; summary of the method: as §1
Nakaseomyces glabratus [15] = test: Ratio of MFC to MIC against Candida glabrata MTCC 3019; assay type: functional; summary of the method: as §3
Pichia kudriavzevii [16] = test: Antifungal activity against Candida krusei MTCC 3020 assessed as inhibition of fungal growth incubated for 24 hrs by agar well diffusion method; assay type: functional; settings: MTCC 3020, 24 h; summary of the method: as §4
Micrococcus luteus [17] = test: Ratio of MBC to MIC against Micrococcus luteus MTCC 2470; assay type: functional
Raoultella planticola [18] = test: Ratio of MBC to MIC for Klebsiella planticola MTCC 530; assay type: functional
Candida albicans [19] = test: Antifungal activity against Candida albicans MTCC 7315 assessed as inhibition of fungal growth incubated for 24 hrs by agar well diffusion method; assay type: functional; settings: MTCC 7315, 24 h; summary of the method: as §4
Candida albicans [20] = test: Antifungal activity against Candida albicans MTCC 183 assessed as inhibition of fungal growth incubated for 24 hrs by agar well diffusion method; assay type: functional; summary of the method: as §4
Staphylococcus aureus [21] = test: Bactericidal activity against Staphylococcus aureus MLS-16 MTCC 2940 assessed as bacterial killing incubated for 24 hrs; assay type: functional; settings: MLS-16 MTCC 2940, 24 h; summary of the method: as §2
Escherichia coli [22] = test: Antibacterial activity against Escherichia coli MTCC 739 assessed as inhibition of bacterial growth incubated for 24 hrs by agar well diffusion method; assay type: functional; settings: MTCC 739, 24 h; summary of the method: as §1
Staphylococcus aureus [23] = test: Ratio of MBC to MIC against Staphylococcus aureus MLS-16 MTCC 2940; assay type: functional
Raoultella planticola [24] = test: Bactericidal activity against Klebsiella planticola MTCC 530 assessed as bacterial killing incubated for 24 hrs; assay type: functional; settings: MTCC 530, 24 h; summary of the method: as §2
Staphylococcus aureus [25] = test: Ratio of MBC to MIC against Staphylococcus aureus MTCC 96; assay type: functional
Pichia sporocuriosa [26] = test: Ratio of MFC to MIC against Issatchenkia hanoiensis MTCC 4755; assay type: functional; summary of the method: as §3
Bacillus subtilis [27] = test: Bactericidal activity against Bacillus subtilis MTCC 121 assessed as bacterial killing incubated for 24 hrs; assay type: functional; settings: MTCC 121, 24 h; summary of the method: as §2
Pseudomonas aeruginosa [28] = test: Antibacterial activity against Pseudomonas aeruginosa MTCC 2453 assessed as inhibition of bacterial growth incubated for 24 hrs by agar well diffusion method; assay type: functional; settings: MTCC 2453, 24 h; summary of the method: as §1
Candida albicans [29] = test: Fungicidal activity against Candida albicans MTCC 7315 assessed as fungal killing incubated for 24 hrs; assay type: functional; settings: MTCC 7315, 24 h; summary of the method: as §5
Pseudomonas aeruginosa [30] = test: Ratio of MBC to MIC for Pseudomonas aeruginosa MTCC 2453; assay type: functional
Escherichia coli [31] = test: Ratio of MBC to MIC for Escherichia coli MTCC 739; assay type: functional
Pichia kudriavzevii [32] = test: Ratio of MFC to MIC against Candida krusei MTCC 3020; assay type: functional; summary of the method: as §3
Candida albicans [33] = test: Antifungal activity against Candida albicans MTCC 227 assessed as inhibition of fungal growth incubated for 24 hrs by agar well diffusion method; assay type: functional; settings: MTCC 227, 24 h; summary of the method: as §4
Candida parapsilosis [34] = test: Fungicidal activity against Candida parapsilosis MTCC 1744 assessed as fungal killing incubated for 24 hrs; assay type: functional; settings: Lodderomyces parapsilosis, MTCC 1744, 24 h; summary of the method: as §5
Candida albicans [35] = test: Ratio of MFC to MIC against Candida albicans MTCC 227; assay type: functional; summary of the method: as §3

Row | Structure (SMILES) | MIC (Bacillus subtilis [1]) | MBC (Pseudomonas aeruginosa [2]) | MIC (Staphylococcus aureus [3]) | Ratio (Candida albicans [4]) | Ratio (Candida parapsilosis [5]) | MIC (Candida albicans [6]) | MFC (Candida albicans [7]) | IC50 (MRC5) | MIC (Staphylococcus aureus [8]) | MFC (Nakaseomyces glabratus [9]) | MFC (Pichia sporocuriosa [10]) | Ratio (Candida albicans [11]) | MIC (Raoultella planticola [12]) | MIC (Candida parapsilosis [13]) | MIC (Micrococcus luteus [14]) | Ratio (Nakaseomyces glabratus [15]) | MIC (Pichia kudriavzevii [16]) | Ratio (Micrococcus luteus [17]) | Ratio (Raoultella planticola [18]) | MIC (Candida albicans [19]) | other results
1 | COc1cc(/C=N/NC(=O)c2n[nH]c3c2Cc2ccccc2-3)ccc1O | 3.9 µg/mL (≈ 11.2 µM) | 15.6 µg/mL (≈ 44.8 µM) | 3.9 µg/mL (≈ 11.2 µM) | 2 | 2 | 3.9 µg/mL (≈ 11.2 µM) | 7.8 µg/mL (≈ 22.4 µM) | 31.2 µg/mL (≈ 89.6 µM) | 7.8 µg/mL (≈ 22.4 µM) | 7.8 µg/mL (≈ 22.4 µM) | 31.2 µg/mL (≈ 89.6 µM) | 2 | 3.9 µg/mL (≈ 11.2 µM) | 15.6 µg/mL (≈ 44.8 µM) | 7.8 µg/mL (≈ 22.4 µM) | 2 | 15.6 µg/mL (≈ 44.8 µM) | 2 | 2 | 7.8 µg/mL (≈ 22.4 µM) | MIC (Candida albicans [20]): inactive; MBC (Staphylococcus aureus [21]): 15.6 µg/mL (≈ 44.8 µM); MIC (Escherichia coli [22]): 7.8 µg/mL (≈ 22.4 µM); Ratio (Staphylococcus aureus [23]): 2; MBC (Raoultella planticola [24]): 7.8 µg/mL (≈ 22.4 µM); Ratio (Staphylococcus aureus [25]): 2; Ratio (Pichia sporocuriosa [26]): 2; MBC (Bacillus subtilis [27]): 7.8 µg/mL (≈ 22.4 µM); MIC (Pseudomonas aeruginosa [28]): 7.8 µg/mL (≈ 22.4 µM); MFC (Candida albicans [29]): 15.6 µg/mL (≈ 44.8 µM); Ratio (Pseudomonas aeruginosa [30]): 2; Ratio (Escherichia coli [31]): 2; Ratio (Pichia kudriavzevii [32]): 2; MIC (Candida albicans [33]): 7.8 µg/mL (≈ 22.4 µM); MFC (Candida parapsilosis [34]): 31.2 µg/mL (≈ 89.6 µM); Ratio (Candida albicans [35]): 2
2 | O=C(N/N=C/c1ccc(O)cc1)c1n[nH]c2c1Cc1ccccc1-2 | 7.8 µg/mL (≈ 24.5 µM) | 15.6 µg/mL (≈ 49 µM) | 3.9 µg/mL (≈ 12.3 µM) | 2 | 2 | > 31.2 µg/mL | > 62.5 µg/mL | 35.6 µg/mL (≈ 112 µM) | 3.9 µg/mL (≈ 12.3 µM) | > 62.5 µg/mL | 62.4 µg/mL (≈ 196 µM) | 2 | 7.8 µg/mL (≈ 24.5 µM) | 15.6 µg/mL (≈ 49 µM) | 7.8 µg/mL (≈ 24.5 µM) | 2 | 15.6 µg/mL (≈ 49 µM) | 2 | 2 | 15.6 µg/mL (≈ 49 µM) | MIC (Candida albicans [20]): inactive; MBC (Staphylococcus aureus [21]): 7.8 µg/mL (≈ 24.5 µM); MIC (Escherichia coli [22]): 3.9 µg/mL (≈ 12.3 µM); Ratio (Staphylococcus aureus [23]): 2; MBC (Raoultella planticola [24]): 15.6 µg/mL (≈ 49 µM); Ratio (Staphylococcus aureus [25]): 2; Ratio (Pichia sporocuriosa [26]): 2; MBC (Bacillus subtilis [27]): 15.6 µg/mL (≈ 49 µM); MIC (Pseudomonas aeruginosa [28]): 7.8 µg/mL (≈ 24.5 µM); MFC (Candida albicans [29]): 31.2 µg/mL (≈ 98 µM); Ratio (Pseudomonas aeruginosa [30]): 2; Ratio (Escherichia coli [31]): 2; Ratio (Pichia kudriavzevii [32]): 2; MIC (Candida albicans [33]): 7.8 µg/mL (≈ 24.5 µM); MFC (Candida parapsilosis [34]): 31.2 µg/mL (≈ 98 µM); Ratio (Candida albicans [35]): 2
